Molecules are shown by their SMILES. pKd: −log10 of the molar value.

Usually pKd stands for the negative decadic logarithm of the Kd, by convention in mol/L. Lower therefore signals a large Kd.

For the assay, the target named is angiotensin-converting enzyme 2 (ACE2) (Homo sapiens, UniProt Q9BYF1). The assay can be described thus: SPR. The assay is classed as binding. A digest of the protocol: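 Nitrilotriacetic acid (NTA) sensor chip surface primed and charged with Ni2+ by sequential injection of 200 mM imidazole and 40 mM NiCl2. His6-tagged ACE2 protein at 20 μg/mL captured on the chip, with test compound as analyte. Supporting ACE2h cell membrane chromatography: 10.0 mm × 2.0 mm column, 37 °C, 0.2 mL/min, 2 mM phosphate-buffered saline (pH 7.4), detection at 284 nm.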
Sequence of angiotensin-converting enzyme 2 (ACE2) (Q9BYF1 18-805): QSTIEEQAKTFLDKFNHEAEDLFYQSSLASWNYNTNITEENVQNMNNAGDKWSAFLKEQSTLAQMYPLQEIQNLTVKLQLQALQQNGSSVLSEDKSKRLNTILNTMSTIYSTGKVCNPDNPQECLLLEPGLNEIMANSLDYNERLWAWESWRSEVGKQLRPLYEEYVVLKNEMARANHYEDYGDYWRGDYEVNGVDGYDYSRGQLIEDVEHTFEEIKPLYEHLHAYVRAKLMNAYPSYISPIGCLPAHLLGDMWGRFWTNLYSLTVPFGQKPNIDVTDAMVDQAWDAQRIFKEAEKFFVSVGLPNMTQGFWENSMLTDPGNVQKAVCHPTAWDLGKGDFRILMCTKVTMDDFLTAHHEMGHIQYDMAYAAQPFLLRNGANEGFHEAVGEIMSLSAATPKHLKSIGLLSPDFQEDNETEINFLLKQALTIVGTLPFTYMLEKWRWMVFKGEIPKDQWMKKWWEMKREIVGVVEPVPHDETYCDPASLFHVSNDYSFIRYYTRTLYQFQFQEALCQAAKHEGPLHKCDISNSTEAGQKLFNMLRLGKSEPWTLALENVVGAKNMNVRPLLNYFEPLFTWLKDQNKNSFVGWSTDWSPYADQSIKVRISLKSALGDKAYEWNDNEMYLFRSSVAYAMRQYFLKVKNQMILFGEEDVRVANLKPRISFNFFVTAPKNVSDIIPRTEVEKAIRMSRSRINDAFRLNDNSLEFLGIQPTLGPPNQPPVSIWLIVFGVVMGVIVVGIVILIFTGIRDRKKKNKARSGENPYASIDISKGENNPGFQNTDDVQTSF

`CN1CCCC(n2nc(Cc3ccc(Cl)cc3)c3ccccc3c2=O)CC1` (stereo not shown) [azelastine] had a pKd of 6.59.

These data come from publication PMC8144927 (Virology, 2021).
